Values after ≈ are worked out from the molar mass of the structure shown. Active and inactive are the calls of the source. The calls are words filed in the database; no cut-off is given here.
How the values were obtained:
Human alphaherpesvirus 1 [1] = assay: Antiviral activity against ACV-resistant Herpes simplex virus 1 AR-29 infected in male Balb/c mouse assessed as change in epidermis thickness at 0.7% w/w applied topically 5 times a day at 3 hrs interval for 10 days measured on day 10 post infection by H and E staining based histological analysis; format: functional, organism-based
[2] = Toxicity in Balb/c mouse infected with ACV-sensitive Herpes simplex virus 1 KOS assessed as death at 0.7% w/w applied topically 5 times a day at 3 hrs interval for 10 days measured on day 10 post infection; conditions: in vivo, topical_or_ocular
Human alphaherpesvirus 1 [3] = assay: Antiviral activity against ACV-resistant Herpes simplex virus 1 AR-29 infected in African green monkey Vero cells assessed as inhibition of viral adsorption at 25 ug/mL preincubated for 30 mins and measured after 1 hr by plaque reduction assay relative to control; format: functional; conditions: Human alphaherpesvirus 1, AR-29, Vero
Outline: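 Vero cells pre-chilled 30 min at 4 °C, then given mangiferin (3.12–25 μg/mL) together with HSV-1 AR-29 (10^5 PFU/mL) for 1 h adsorption at 4 °C. Plaque reduction assay follows: nutrient agarose overlay with 25 mM MgCl2, 72 h at 37 °C/5% CO2, formaldehyde fixation, crystal violet stain. %VI = [1 − PFU treated/PFU virus control] × 100.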

Human alphaherpesvirus 1 [4] = assay: Antiviral activity against ACV-resistant Herpes simplex virus 1 AR-29 infected in African green monkey Vero cells assessed as inhibition of viral infection at 12.5 ug/ml measured after 72 hrs by crystal violet staining based plaque reduction assay relative to control; format: functional; conditions: Human alphaherpesvirus 1, AR-29, Vero
Outline: (§1)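 Plaque reduction in Vero cells. Mangiferin at 3.12, 6.25, 12.5 or 25 μg/mL is added at infection (0 h) with HSV-1 (10^5 PFU/mL). Agarose overlay with 25 mM MgCl2, 72 h at 37 °C/5% CO2, 20% formaldehyde fix, 0.5% crystal violet stain. %VI is taken against virus control. IC50 comes from linear regression of inhibition curves. Triplicate independent experiments.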

[5] = Toxicity in Balb/c mouse infected with ACV-sensitive Herpes simplex virus 1 KOS assessed as effect on body weight at 0.7% w/w applied topically 5 times a day at 3 hrs interval for 10 days measured on day 10 post infection; conditions: in vivo, topical_or_ocular
[6] = Toxicity in Balb/c mouse infected with ACV-resistant Herpes simplex virus 1 AR-29 assessed as death at 0.7% w/w applied topically 5 times a day at 3 hrs interval for 10 days measured on day 10 post infection; conditions: in vivo, topical_or_ocular
Human alphaherpesvirus 1 [7] = assay: Antiviral activity against ACV-resistant Herpes simplex virus 1 AR-29 infected in African green monkey Vero cells assessed as inhibition of viral infection measured after 72 hrs by crystal violet staining based plaque reduction assay; format: functional, organism-based; conditions: Human alphaherpesvirus 1, AR-29, Vero; outline: as §1
Human alphaherpesvirus 1 [8] = assay: Antiviral activity against ACV-resistant Herpes simplex virus 1 AR-29 infected in male Balb/c mouse assessed as reduction in zosteriform lesion at 0.7% w/w applied topically 5 times a day at 3 hrs interval for 10 days measured on day 5 post infection; format: functional, organism-based
Outline: (§2)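 Balb/c mice, 5 weeks old, six per group. Right mid-flank depilated under i.p. anaesthesia, needle-scarified 24 h later and inoculated with 70 μL HSV-1 AR-29 (10^5 PFU/mL). Topical 0.7% w/w O/W emulsion or ACV cream (50 mg/g) starts 4 h post-infection, 5 times daily for 10 days. Lesions are scored daily.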

Human alphaherpesvirus 1 [9] = assay: Antiviral activity against ACV-resistant Herpes simplex virus 1 AR-29 infected in female Balb/c mouse assessed as change in epidermis thickness at 0.7% w/w applied topically 5 times a day at 3 hrs interval for 10 days measured on day 10 post infection by H and E staining based histological analysis; format: functional, organism-based
Human alphaherpesvirus 1 [10] = assay: Antiviral activity against ACV-sensitive Herpes simplex virus 1 KOS infected in female Balb/c mouse assessed as change in dermis thickness at 0.7% w/w applied topically 5 times a day at 3 hrs interval for 10 days measured on day 10 post infection by H and E staining based histological analysis; conditions: strain KOS
Human alphaherpesvirus 1 [11] = assay: Virucidal activity against ACV-sensitive Herpes simplex virus 1 KOS infected in African green monkey Vero cells assessed as inhibition of viral inhibition at 25 ug/mL measured after 1 hr by plaque reduction assay relative to control; format: functional; conditions: Human alphaherpesvirus 1, strain KOS
Outline: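 HSV-1 KOS suspension incubated with mangiferin (3.12–25 μg/mL) 1 h at 37 °C, then put on Vero cells for plaque reduction: agarose overlay with MgCl2, 72 h, crystal violet staining. %VI against virus control; triplicate independent experiments.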

Human alphaherpesvirus 1 [12] = assay: Antiviral activity against ACV-resistant Herpes simplex virus 1 AR-29 infected in African green monkey Vero cells assessed as inhibition of viral infection at 25 ug/ml measured after 72 hrs by crystal violet staining based plaque reduction assay relative to control; format: functional; conditions: Human alphaherpesvirus 1, AR-29, Vero; outline: as §1
Human alphaherpesvirus 1 [13] = assay: Antiviral activity against ACV-resistant Herpes simplex virus 1 AR-29 infected in African green monkey Vero cells assessed as inhibition of viral infection at 6.25 ug/ml measured after 72 hrs by crystal violet staining based plaque reduction assay relative to control; format: functional; conditions: Human alphaherpesvirus 1, AR-29, Vero; outline: as §1
Human alphaherpesvirus 1 [14] = assay: Antiviral activity against ACV-resistant Herpes simplex virus 1 AR-29 infected in male Balb/c mouse assessed as reduction in ulcerated lesion at 0.7% w/w applied topically 5 times a day at 3 hrs interval for 10 days measured on day 7 post infection; format: functional, organism-based; outline: as §2
Human alphaherpesvirus 1 [15] = assay: Antiviral activity against ACV-sensitive Herpes simplex virus 1 KOS infected in African green monkey Vero cells assessed as inhibition of viral infection at 12.5 ug/ml measured after 72 hrs by crystal violet staining based plaque reduction assay relative to control; format: functional; conditions: Human alphaherpesvirus 1, strain KOS; outline: as §1
Human alphaherpesvirus 1 [16] = assay: Antiviral activity against ACV-resistant Herpes simplex virus 1 AR-29 infected in female Balb/c mouse assessed as change in dermis thickness at 0.7% w/w applied topically 5 times a day at 3 hrs interval for 10 days measured on day 10 post infection by H and E staining based histological analysis; format: functional, organism-based
[17] = Toxicity in Balb/c mouse infected with ACV-resistant Herpes simplex virus 1 AR-29 assessed as effect on body weight at 0.7% w/w applied topically 5 times a day at 3 hrs interval for 10 days measured on day 10 post infection; conditions: in vivo, topical_or_ocular
Human alphaherpesvirus 1 [18] = assay: Antiviral activity against ACV-sensitive Herpes simplex virus 1 KOS infected in female Balb/c mouse assessed as reduction in ulcerated lesion at 0.7% w/w applied topically 5 times a day at 3 hrs interval for 10 days measured on day 2 to day 7 post infection; format: functional, organism-based; conditions: strain KOS
Outline: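 Balb/c mice (5 weeks, 22–27 g; six per group, sexes tested separately) had the right mid-flank depilated under i.p. anaesthesia and needle-scarified 24 h later. They were inoculated with 70 μL HSV-1 KOS (10^5 PFU/mL). From 4 h post-infection, O/W emulsion with 0.7% w/w mangiferin or ACV cream (50 mg/g) was applied topically 5 times daily for 10 days. Lesions were scored daily.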

Human alphaherpesvirus 1 [19] = assay: Antiviral activity against ACV-sensitive Herpes simplex virus 1 KOS infected in African green monkey Vero cells assessed as inhibition of viral infection at 6.25 ug/ml measured after 72 hrs by crystal violet staining based plaque reduction assay relative to control; format: functional; conditions: Human alphaherpesvirus 1, strain KOS
Outline: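 Vero monolayers infected with HSV-1 KOS (10^5 PFU/mL) with mangiferin (3.12, 6.25, 12.5, 25 μg/mL) added at infection (0 h). Overlay of nutrient agarose with 25 mM MgCl2; plaques counted after 72 h at 37 °C, 5% CO2, fixed in 20% formaldehyde/PBS and stained with 0.5% crystal violet. %VI versus virus control; triplicate experiments.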

For `O=c1c2cc(O)c(O)cc2oc2cc(O)c([C@@H]3O[C@H](CO)[C@@H](O)[C@H](O)[C@H]3O)c(O)c12` [MANGIFERIN], the Activity (Human alphaherpesvirus 1 [1]) was “inactive”, the Activity [2] was “Non-Toxic” and the inhibition at 25 µg/mL (Human alphaherpesvirus 1 [3]) was 74%. The inhibition at 12.5 µg/mL (Human alphaherpesvirus 1 [4]) was 100%, the Activity [5] was “Non-Toxic” and the Activity [6] was “Non-Toxic”. The IC50 (Human alphaherpesvirus 1 [7]) was 2.9 µg/mL (≈ 6.87 µM), the Activity (Human alphaherpesvirus 1 [8]) was “Active” and the Activity (Human alphaherpesvirus 1 [9]) was “inactive”. The Activity (Human alphaherpesvirus 1 [10]) was “inactive”, the inhibition at 25 µg/mL (Human alphaherpesvirus 1 [11]) was 74.8% and the inhibition at 25 µg/mL (Human alphaherpesvirus 1 [12]) was 100%. For the same compound, the inhibition at 6.25 µg/mL (Human alphaherpesvirus 1 [13]) was 94.4%, the Activity (Human alphaherpesvirus 1 [14]) was “Active” and the inhibition at 12.5 µg/mL (Human alphaherpesvirus 1 [15]) was 100%. The Activity (Human alphaherpesvirus 1 [16]) was “inactive”, the Activity [17] was “Non-Toxic” and the Activity (Human alphaherpesvirus 1 [18]) was “inactive”. It also gave an inhibition at 6.25 µg/mL (Human alphaherpesvirus 1 [19]) of 93.9%.

— ChEMBL document CHEMBL4610063, “Mangiferin: A promising natural xanthone from Mangifera indica for the control of acyclovir - resistant herpes simplex virus 1 infection” (Bioorg Med Chem, 2020)
